Reference: ChEMBL document CHEMBL4257586, “Polyheteroaryl Oxazole/Pyridine-Based Compounds Selected in Vitro as G-Quadruplex Ligands Inhibit Rock Kinase and Exhibit Antiproliferative Activity” (J Med Chem, 2018)
Activity calls are given as the source filed them. The rule behind the calls is not given here.

Experiments:
[1] = test system: HeLa; assay: Induction of double stranded DNA breaks in human HeLa cells assessed as gamma-H2Ax phosphorylation at 2 uM after 24 to 48 hrs by Hoechst 33342 staining-based laser confocal microscopy; type: functional, cell-based
[2] = target: T1, Rho-associated protein kinase (Homo sapiens) (UniProt O75116+Q13464); assay: Inhibition of ROCK in human Hela cells assessed as formation of long neurite-like extensions at 2 uM by phalloidin-based immunofluorescence assay; type: cell-based
T1 sequence (O75116 whole entry, looked up): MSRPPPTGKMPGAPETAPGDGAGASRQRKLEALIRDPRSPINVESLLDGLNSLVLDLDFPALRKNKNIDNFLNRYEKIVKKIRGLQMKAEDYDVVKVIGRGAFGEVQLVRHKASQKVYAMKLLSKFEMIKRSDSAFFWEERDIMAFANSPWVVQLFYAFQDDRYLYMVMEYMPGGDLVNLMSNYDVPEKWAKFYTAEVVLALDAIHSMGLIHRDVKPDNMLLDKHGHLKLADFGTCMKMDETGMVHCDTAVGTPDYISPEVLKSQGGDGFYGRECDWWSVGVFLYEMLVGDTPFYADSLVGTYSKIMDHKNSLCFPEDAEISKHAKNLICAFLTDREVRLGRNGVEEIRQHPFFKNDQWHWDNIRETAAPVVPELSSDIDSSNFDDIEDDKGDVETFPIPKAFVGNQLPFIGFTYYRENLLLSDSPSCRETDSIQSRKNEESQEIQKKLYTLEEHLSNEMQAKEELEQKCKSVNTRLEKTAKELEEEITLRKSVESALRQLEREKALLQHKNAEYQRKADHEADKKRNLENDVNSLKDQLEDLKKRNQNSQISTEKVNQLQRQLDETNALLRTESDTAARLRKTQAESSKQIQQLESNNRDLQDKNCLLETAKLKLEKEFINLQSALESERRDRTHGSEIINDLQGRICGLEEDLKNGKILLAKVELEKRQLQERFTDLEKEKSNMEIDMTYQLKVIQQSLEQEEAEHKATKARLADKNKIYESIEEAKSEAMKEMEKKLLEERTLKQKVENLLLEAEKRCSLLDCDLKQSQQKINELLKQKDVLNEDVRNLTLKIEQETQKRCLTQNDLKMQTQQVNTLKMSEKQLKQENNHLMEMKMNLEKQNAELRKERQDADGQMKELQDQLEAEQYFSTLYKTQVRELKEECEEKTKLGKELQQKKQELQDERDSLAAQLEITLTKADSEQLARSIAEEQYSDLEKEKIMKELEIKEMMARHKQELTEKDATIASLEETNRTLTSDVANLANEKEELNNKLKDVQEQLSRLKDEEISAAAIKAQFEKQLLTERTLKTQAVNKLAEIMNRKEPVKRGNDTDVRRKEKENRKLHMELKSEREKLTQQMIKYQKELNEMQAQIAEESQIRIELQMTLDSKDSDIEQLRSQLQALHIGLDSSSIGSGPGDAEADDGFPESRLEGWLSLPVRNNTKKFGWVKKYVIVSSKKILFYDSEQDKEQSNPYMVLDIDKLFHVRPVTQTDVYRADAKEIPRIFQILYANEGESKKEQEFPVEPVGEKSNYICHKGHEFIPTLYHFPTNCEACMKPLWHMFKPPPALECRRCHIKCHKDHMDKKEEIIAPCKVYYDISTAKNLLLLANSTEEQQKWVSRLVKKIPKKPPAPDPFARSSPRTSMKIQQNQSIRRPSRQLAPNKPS
T1 sequence (Q13464 whole entry, looked up): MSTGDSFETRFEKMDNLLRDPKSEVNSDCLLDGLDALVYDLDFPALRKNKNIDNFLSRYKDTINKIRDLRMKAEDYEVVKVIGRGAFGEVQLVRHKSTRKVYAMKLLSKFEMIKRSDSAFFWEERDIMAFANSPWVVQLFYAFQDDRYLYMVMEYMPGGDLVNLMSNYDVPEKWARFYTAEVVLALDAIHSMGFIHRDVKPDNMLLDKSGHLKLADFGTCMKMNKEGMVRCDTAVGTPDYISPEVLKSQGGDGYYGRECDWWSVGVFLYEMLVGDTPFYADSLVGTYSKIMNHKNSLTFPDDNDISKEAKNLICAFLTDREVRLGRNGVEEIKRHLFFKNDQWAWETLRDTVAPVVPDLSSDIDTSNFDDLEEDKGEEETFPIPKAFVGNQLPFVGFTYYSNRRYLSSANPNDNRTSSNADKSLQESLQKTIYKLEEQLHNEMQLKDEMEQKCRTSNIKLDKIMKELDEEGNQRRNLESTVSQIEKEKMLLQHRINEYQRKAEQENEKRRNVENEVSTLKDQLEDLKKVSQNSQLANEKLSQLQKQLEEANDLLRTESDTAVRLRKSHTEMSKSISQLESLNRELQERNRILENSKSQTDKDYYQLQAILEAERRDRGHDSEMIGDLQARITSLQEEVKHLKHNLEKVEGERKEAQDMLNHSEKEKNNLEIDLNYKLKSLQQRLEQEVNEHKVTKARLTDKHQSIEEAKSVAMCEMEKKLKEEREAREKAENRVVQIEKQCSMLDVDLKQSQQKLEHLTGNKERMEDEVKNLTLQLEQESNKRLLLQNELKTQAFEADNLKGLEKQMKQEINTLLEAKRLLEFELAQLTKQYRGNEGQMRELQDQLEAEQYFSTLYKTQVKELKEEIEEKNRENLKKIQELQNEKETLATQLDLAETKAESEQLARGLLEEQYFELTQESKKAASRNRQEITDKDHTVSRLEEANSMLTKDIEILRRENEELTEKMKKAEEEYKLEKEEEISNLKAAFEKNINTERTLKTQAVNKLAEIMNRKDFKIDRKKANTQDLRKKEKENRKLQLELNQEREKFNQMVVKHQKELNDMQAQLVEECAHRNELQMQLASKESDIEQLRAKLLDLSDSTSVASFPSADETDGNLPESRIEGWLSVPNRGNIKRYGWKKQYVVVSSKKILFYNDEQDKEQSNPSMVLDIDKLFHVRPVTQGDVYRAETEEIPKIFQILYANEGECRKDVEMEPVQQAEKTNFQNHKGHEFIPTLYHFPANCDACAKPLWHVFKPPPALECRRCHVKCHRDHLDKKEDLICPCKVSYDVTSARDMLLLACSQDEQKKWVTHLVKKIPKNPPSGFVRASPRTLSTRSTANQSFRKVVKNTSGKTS
Summary of the method: (§1)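 HeLa cells on glass coverslips treated overnight at 2 μM or with DMSO control, then fixed in 4% formaldehyde for 10 min at 37 °C. Actin stained with phalloidin; α-tubulin or anti-phospho-Tyr focal points also labelled, plus DNA. Imaged by confocal microscopy.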

[3] = test system: dsDNA; assay: Binding affinity to duplex 26 DNA (unknown origin) assessed as change in melting temperature at 1 uM by FRET; type: nucleic-acid assay
[4] = target: T1, Rho-associated protein kinase (Homo sapiens); assay: Inhibition of ROCK in human Hela cells assessed as reduction in cell spreading at 2 uM by phalloidin-based immunofluorescence assay; summary of the method: as §1
[5] = target: T2, Rho-associated protein kinase 2 (Homo sapiens, UniProt O75116); assay: Inhibition of ROCK2 (unknown origin) by ATP competition assay
Summary of the method: (§2)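 Recombinant kinases assayed in duplicate by radioactive filter-binding assay with 33P-ATP; no-compound controls run and each plate validated by Z′. IC50 values determined.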
Target sequence in this assay (O75116 whole entry): as the sequence (O75116 whole entry, looked up) above

[6] = organism: Homo sapiens; assay: Selectivity index, ratio of IC50 for inhibition of DMPK (unknown origin) to IC50 for inhibition of ROCK2 (unknown origin)
[7] = target: Rho-associated protein kinase 1 (Homo sapiens, UniProt Q13464); assay: Inhibition of ROCK1 (unknown origin) by ATP competition assay; summary of the method: as §2
Chain of Rho-associated protein kinase 1 (Q13464 whole entry): as the sequence (Q13464 whole entry, looked up) above

[8] = test system: Quadruplex DNA; assay: Binding affinity to 6-FAM labeled human telomeric F21T G-quadruplex DNA assessed as change in melting temperature at 1 uM in K+ rich buffer (10 mM KCl, 90 mM LiCl, 10 mM Li cacodylate) by FRET assay; type: nucleic-acid assay
Summary of the method: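 FRET melting in duplicate. Dual-labelled oligo (6-FAM/TAMRA) at 0.2 μM with ligand at 1 μM, in 10 mM Li cacodylate pH 7.2. Buffer was 10 mM KCl + 90 mM LiCl for F21T and 1 mM KCl + 99 mM LiCl for FMycT. Sample annealed 90 °C 5 min, cooled to 4 °C overnight. Equilibrated 5 min at 25 °C, then ramped 0.5 °C/min to 95 °C. FAM read 492/516 nm, normalized; Tm taken at the fitted inflection point.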

[9] = test system: dsDNA; assay: Binding affinity to duplex 26 DNA (unknown origin) by fluorescence spectrophotometric analysis; type: nucleic-acid assay
Summary of the method: (§3)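 Fluorescence titration in 10 mM lithium cacodylate pH 7.2 with 100 mM KCl, 1 cm quartz cell. Ligand at 0.5 μM, excited at 330 or 340 nm, with increasing DNA added (22AG, c-Myc or ds26). Emission over 340/350–650 nm plotted against DNA concentration and fitted by Hill equation to give apparent Ka (1:1).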

[10] = test system: HeLa; assay: Cytotoxicity against human HeLa cells assessed as reduction in organization of stress fibers at 1 uM after 24 to 48 hrs by Hoechst 33342 staining-based laser confocal microscopy; type: functional, cell-based
[11] = test system: HeLa; assay: Induction of double stranded DNA breaks in human HeLa cells assessed as gamma-H2Ax phosphorylation at 1 uM after 24 to 48 hrs by Hoechst 33342 staining-based laser confocal microscopy; type: functional, cell-based
[12] = organism: Homo sapiens; assay: Selectivity index, ratio of IC50 for inhibition of ROCK1 (unknown origin) to IC50 for inhibition of ROCK2 (unknown origin)
[13] = test system: Quadruplex DNA; assay: Binding affinity to 22AG G-quadruplex DNA (unknown origin) by fluorescence spectrophotometric analysis; type: nucleic-acid assay; summary of the method: as §3
[14] = test system: Quadruplex DNA; assay: Binding affinity to c-Myc G-quadruplex DNA (unknown origin) by fluorescence spectrophotometric analysis; type: nucleic-acid assay; summary of the method: as §3
[15] = target: T3, Myotonin-protein kinase (Homo sapiens, UniProt Q09013); assay: Inhibition of DMPK (unknown origin) by ATP competition assay; summary of the method: as §2
T3 sequence (Q09013 whole entry): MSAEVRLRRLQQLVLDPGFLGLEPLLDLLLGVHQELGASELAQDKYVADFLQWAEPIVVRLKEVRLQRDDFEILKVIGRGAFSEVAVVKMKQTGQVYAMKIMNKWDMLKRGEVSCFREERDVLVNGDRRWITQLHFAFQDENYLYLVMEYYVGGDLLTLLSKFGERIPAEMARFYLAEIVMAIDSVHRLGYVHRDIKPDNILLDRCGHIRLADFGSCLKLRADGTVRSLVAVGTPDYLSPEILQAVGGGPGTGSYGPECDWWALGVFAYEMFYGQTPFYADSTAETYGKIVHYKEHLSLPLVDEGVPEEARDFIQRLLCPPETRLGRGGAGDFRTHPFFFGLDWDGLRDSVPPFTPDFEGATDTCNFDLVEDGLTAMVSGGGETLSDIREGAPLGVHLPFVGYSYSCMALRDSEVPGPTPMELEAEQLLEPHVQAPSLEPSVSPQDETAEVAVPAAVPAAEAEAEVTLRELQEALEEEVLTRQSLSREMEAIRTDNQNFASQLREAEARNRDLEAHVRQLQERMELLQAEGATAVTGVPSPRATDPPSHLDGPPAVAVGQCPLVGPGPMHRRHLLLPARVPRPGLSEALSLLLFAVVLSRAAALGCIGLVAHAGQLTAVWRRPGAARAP

[16] = target: T2, Rho-associated protein kinase 2; assay: Inhibition of ROCK2 in human HeLa cells assessed as reduction in cofilin phosphorylation at Ser3 at 2 uM after 3 hrs by Western blot analysis; type: cell-based
Summary of the method: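 HeLa cells treated 3 h at 2 or 5 μM, then lysed in RIPA buffer with protease and phosphatase inhibitors. Western blot probed with anti-phospho-cofilin Ser3 and anti-actin (1/1000) on the same split membrane; luminescence detection.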
Target sequence in this assay (O75116 whole entry, looked up): as the sequence (O75116 whole entry, looked up) above

[17] = test system: NCI-H358; assay: Antiproliferative activity against human NCI-H358 cells after 72 hrs by MTS assay; type: functional, cell-based; details: NCI-H358, 72 h
Summary of the method: (§4)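 Cells seeded at day 0 in 96-well plates, serial compound dilutions added at day 1; viable cells read 72 h after drug addition by MTS tetrazolium assay, in triplicate. IC50 taken as concentration halving cell growth. One first trial, then two additional experiments on selected compounds.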

[18] = test system: A549; assay: Antiproliferative activity against human A549 cells after 72 hrs by MTS assay; type: functional, cell-based; details: A549, 72 h; summary of the method: as §4
[19] = test system: M21; assay: Antiproliferative activity against human M21 cells after 72 hrs by MTS assay; type: functional, cell-based; details: M21, 72 h; summary of the method: as §4
[20] = test system: A549; assay: Cytotoxicity against human A549 cells assessed as presence of large vesicles at 1 uM after 24 to 48 hrs by Hoechst 33342 staining-based laser confocal microscopy; type: functional, cell-based
[21] = test system: M21; assay: Antiproliferative activity against alpha5-integrin lacking human M21 cells after 72 hrs by MTS assay; type: functional, cell-based; details: M21, 72 h; summary of the method: as §4
[22] = test system: A-375; assay: Induction of double stranded DNA breaks in human A375 cells assessed as gamma-H2Ax phosphorylation at 1 uM after 24 to 48 hrs by Hoechst 33342 staining-based laser confocal microscopy; type: functional, cell-based

inhibition [2] | Activity [3] | inhibition [4] | IC50 [5] [µM] | Ratio IC50 [6] | IC50 [7] [µM] | ΔTm [8] [°C] | Ka [9] [×10⁶ /M] | Ratio IC50 [12] | Activity [13] | Ka [13] [×10⁶ /M] | Activity [14] | Ka [14] [×10⁶ /M] | IC50 [15] [µM] | inhibition [16] | IC50 [17] [µM] | IC50 [18] [µM] | Structure (SMILES) | Activity [1] | Activity [10] | Activity [11] | other results
Active | inactive | Active | 0.02 | > 50 | > 1 | 6 to 9 | 1 | > 50 | Dose-dependent effect | 2.5 | Dose-dependent effect | 22 | > 1 | – | – | – | CN(C)CCOc1cc(-c2ncc(-c3cccc(-c4cnco4)n3)o2)nc(-c2ncc(-c3cccc(-c4cnco4)n3)o2)c1 | inactive | Active | inactive | –
Active | inactive | Active | 0.029 | > 50 | > 1 | 6 to 9 | 0.9 | > 50 | Dose-dependent effect | 6.7 | Dose-dependent effect | 19 | > 1 | Active | 7.7 | 2.71 | c1cc(-c2cnco2)nc(-c2cnc(-c3cccc(-c4ncc(-c5cccc(-c6cnco6)n5)o4)n3)o2)c1 | inactive | Active | inactive | IC50 [19]: 1.56 µM; Activity [20]: Active; IC50 [21]: 7.24 µM; Activity [22]: inactive
Active | inactive | Active | 0.851 | 1.4 | > 1 | 6 to 9 | 3 | 1.4 | Dose-dependent effect | 3.9 | Dose-dependent effect | 16 | > 1 | Active | 3.75 | 3.95 | c1cc(-c2cnco2)nc(-c2cnc(-c3cccc(-c4cccc(-c5ncc(-c6cccc(-c7cnco7)n6)o5)n4)n3)o2)c1 | inactive | Active | inactive | IC50 [19]: 1.58 µM; Activity [20]: Active; IC50 [21]: 3.57 µM; Activity [22]: inactive
